Reference: ChEMBL document CHEMBL1151846, “Cytotoxic constituents of chinese propolis” (J Nat Prod, 2009)

These molecules were tested on HeLa (assay: Cytotoxicity against human HeLa cells by MTT assay).
Assay type: functional, cell-based
Outline: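 HeLa human cervical cancer cells were tested by MTT viability assay, following a previously published protocol. Doxorubicin was run as the reference cytotoxic control. Values are reported as IC50 in µM.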
For O=c1c(O)c(-c2ccc(O)c(O)c2)oc2cc(O)cc(O)c12 [QUERCETIN], the IC50 was at least 10 µM.
O=c1cc(-c2ccccc2)oc2cc(O)cc(O)c12 [CHRYSIN] was tested, and the IC50 was at least 10 µM.
Work on O=C1C[C@@H](c2ccccc2)Oc2cc(O)cc(O)c21 [PINOCEMBRIN] yielded an IC50 of at least 10 µM.
With COc1cc(O)cc2c1C(=O)C(O)C(c1ccccc1)O2 (configuration not stated) the IC50 was at least 10 µM.
In the case of COc1cc(O)c2c(=O)c(O)c(-c3ccc(O)c(O)c3)oc2c1 [RHAMNETIN], the IC50 is reported as 7.8 µM.
COc1cc(O)c(C(=O)/C=C/c2ccccc2)c2c1C[C@H](O)[C@@H](c1cc(O)cc(O)c1)O2 showed an IC50 of 7.3 µM.
With COc1cc(-c2oc3cc(O)cc(O)c3c(=O)c2O)ccc1O [ISORHAMNETIN] the IC50 was at least 10 µM.
With COc1cc(C2Oc3c(c(OC)cc(O)c3C(=O)/C=C/c3ccccc3)CC2O)ccc1O (configuration not stated) the IC50 was 6.4 µM.
Work on O=c1c(O)c(-c2ccccc2)oc2cc(O)cc(O)c12 [GALANGIN] yielded an IC50 of at least 10 µM.
With COc1cc(O)c(C(=O)/C=C/c2ccccc2)c2c1C[C@@H](O)[C@H](c1cc(O)cc(O)c1)O2 the IC50 was 7.1 µM.
Molecule COc1ccc(/C=C/C(=O)O)cc1O [ISOFERULIC ACID] has an IC50 of at least 10 µM.
O=c1cc(-c2ccc(O)cc2)oc2cc(O)cc(O)c12 [APIGENIN] was tested, and the IC50 was at least 10 µM.
